Experimental data of several laboratories.
Protocols differ between the studies behind these lines.
Target: Tyrosine-protein kinase Lyn (LYN, Homo sapiens, UniProt P07948)

| Compound | read-out | mode | method | concentration | quantity | result |
| --- | --- | --- | --- | --- | --- | --- |
| Cc1cc(NC(=O)c2cccc3cc(-c4cccc5[nH]nc(N)c45)ccc23)ccc1F | enzyme activity | inhibitor |  | 0.1 µM | activity vs control | 88% |
| CN(C)S(=O)(=O)c1ccc2c(c1)/C(=C/c1cc3c([nH]1)CCCC3)C(=O)N2 | cell-free assay |  |  | 0.5 µM | remaining signal | 16.2% |
| C[C@H](NC(=O)c1cnc2n1[C@](C)(Cc1ccc(C#N)cc1)C(=O)N2c1cc(Cl)c(F)c(Cl)c1)C(=O)NC1(c2ccccn2)CC1 | cell-free assay |  | competition with immobilised ligand | 1 µM | remaining binding | 100% |
| CN1CCC2(CC1)NC(=O)c1c(c3ccc(Cl)c(Cl)c3n1C)C2C#N (racemic) | thermal stability |  | DSF | 10 µM | ΔTm | -0.1 °C |
| O=C1Nc2ccc(Cl)cc2C1=Cc1cc(Cl)c(O)c(Cl)c1 | cell-free assay |  |  | 0.5 µM | remaining signal | 81.6% |
| CCN(CC)CCNC(=O)c1c(C)[nH]c(/C=C2\C(=O)Nc3ccc(F)cc32)c1C | enzyme activity | inhibitor |  | 0.3 µM | inhibition | 42% |
| Cc1c(NC(=O)c2cc(C(N)=O)nc3cc(F)ccc23)c(C(F)(F)F)nn1Cc1ccc(C#N)cc1 | cell-free assay |  | competition with immobilised ligand | 1 µM | remaining binding | 100% |
| Cn1c2c(c3ccc(Cl)c(Cl)c31)C(C#N)C1(CCN(C(=O)OC(C)(C)C)CC1)NC2=O (racemic) | thermal stability |  | DSF | 10 µM | ΔTm | 0 °C |
| CCN(CC)c1ccc(C2=NNC(=O)CC2C)cc1[N+](=O)[O-] (stereo not drawn) | enzyme activity | inhibitor |  | 10 µM | remaining activity | 114% |
| COc1cc2c(N3CCN(C(=O)Nc4ccc(OC(C)C)cc4)CC3)ncnc2cc1OCCCN1CCCCC1 | cell-free assay |  |  | 0.5 µM | remaining signal | 95.6% |
| CC(C)(O)c1cncc(-c2nc3ccc(F)cc3n2C2CC2)c1 | cell-free assay |  | competition with immobilised ligand | 1 µM | remaining binding | 100% |
| Cn1c2c(c3ccc(Cl)c(Cl)c31)C(C#N)C(C)(C)NC2=O (stereo not drawn) | thermal stability |  | DSF | 10 µM | ΔTm | 0.1 °C |
| O=C(Nc1cnn(-c2csc(C(=O)NC3COC3)c2)c1)Nc1ccccc1Cl | enzyme activity | inhibitor |  | 5 µM | remaining activity | 96.8% |
| O=C(N1CCS(=O)(=O)CC1)N1C[C@H](c2ccc(OC(F)(F)F)cc2)C[C@H](c2nc(C3CC3)no2)C1 | cell-free assay |  | competition with immobilised ligand | 1 µM | remaining binding | 85% |
| Cc1ccc(C(=O)NCc2ccsc2)cc1C#Cc1cn(C(C)C)c2ncnc(N)c12 | enzyme activity | inhibitor |  | 1 µM | activity vs control | 0% |
| CNCc1ccc(-c2cc(-c3nc(-c4ccc(S(=O)(=O)C(C)C)cc4)cnc3N)on2)cc1 | enzyme activity | inhibitor |  | 0.4 µM | inhibition | 13% |
| c1nc2c(Nc3ccc4c(c3)OCCO4)nc(Nc3ccc4c(c3)OCCO4)nc2[nH]1 | enzyme activity | inhibitor |  | 10 µM | activity vs control | 32% |
| CNc1cccc2cc(C(=O)Nc3ccc(C(=O)O)cc3)c(=O)[nH]c12 | enzyme activity | inhibitor |  | 10 µM | inhibition | -4.6% |
